# Screens deposited in PubChem by several laboratories.
# Hits are enriched below; roughly 1.8% of the tested compounds scored in any of these assays.
# TbMetRS inhib – Trypanosoma brucei MetRS inhibition | 360,000 compounds, 0.4% hits | inhibition, % at 11.9 µM | purified T. brucei MetRS, ATP depletion, Kinase-Glo luminescence;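 active means inhibition above a per-plate cutoff of the control wells' mean inhibition plus 3 SD, cut at about 5.5% in these data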;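 further: 0% = DMSO wells median and 100% = median of wells with control inhibitor compound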
#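 Dosing: 11.9 µM single point; system: parasite MetRS enzyme; technique: luminescence of leftover ATP; times: 15 min enzyme-compound preincubation, 2 h reaction, 10 min detection, 25 °C; replicates: each compound tested once; read-out basis: percent inhibition relative to median high and low control wells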
# Rev-erbA mod – Rev-erb alpha (human) modulation; Rev-erbα–FITC-DNA binding, fluorescence polarization, 90 min; AID 1259318; 370,000 compounds, 0.79% hits; P20393; activity, % at 10 µM;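 active means activity above about 14%, limit read from the data; passing the limit was not always enough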;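 further: 0% = DMSO wells with 35 nM protein and 100% = DMSO wells with 750 nM protein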
# Target sequence (P20393 whole entry, looked up): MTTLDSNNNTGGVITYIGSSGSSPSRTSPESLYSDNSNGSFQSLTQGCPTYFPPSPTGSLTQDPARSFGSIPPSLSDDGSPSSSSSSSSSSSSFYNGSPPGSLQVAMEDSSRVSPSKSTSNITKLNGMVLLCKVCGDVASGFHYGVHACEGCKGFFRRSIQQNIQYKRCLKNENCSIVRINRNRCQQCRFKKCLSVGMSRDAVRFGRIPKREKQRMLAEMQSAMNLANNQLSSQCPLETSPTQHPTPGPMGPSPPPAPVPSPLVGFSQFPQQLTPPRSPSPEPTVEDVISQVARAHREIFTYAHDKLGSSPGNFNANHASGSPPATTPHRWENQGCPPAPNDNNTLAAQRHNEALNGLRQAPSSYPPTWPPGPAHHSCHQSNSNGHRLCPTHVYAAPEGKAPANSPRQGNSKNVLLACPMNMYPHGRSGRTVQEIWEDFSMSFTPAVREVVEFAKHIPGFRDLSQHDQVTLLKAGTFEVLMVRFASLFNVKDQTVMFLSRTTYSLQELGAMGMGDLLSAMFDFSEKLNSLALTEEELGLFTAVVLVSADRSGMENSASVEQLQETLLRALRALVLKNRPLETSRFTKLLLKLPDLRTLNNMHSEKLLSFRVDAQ
# PG9 Ab binder – small molecules binding HIV-1 gp120 antibody PG9; AID 624416; TR-FRET gp120-PG9 antibody binding; 360,000 compounds, 0.43% hits; inhibition, % at 6.7 µM; in the data active means inhibition above about 8.5%
# Rin1 Abl inh – blocks binding of human Rin1 to Abl. TR-FRET Rin1/Abl binding, biochemical. inhibition, % at 7.35 µM. 360,000 compounds, 0.4% hits. AID 588664; in the data active means inhibition above about 5%, passing the limit was not always enough
# PG9 binder conf – confirmation of small molecules binding HIV-1 gp120 antibody PG9; shares compounds with PG9 Ab binder; TR-FRET PG9 antibody binding, biochemical; inhibition, % at 6.7 µM; 1,500 compounds, 90% hits; AID 651571; in the data active means inhibition above about 9%
# PGV04 counter – PGV04 control antibody binding, counter-screen | shares compounds with PG9 Ab binder | TR-FRET PGV04 antibody-gp120 binding, biochemical | inhibition, % at 6.7 µM | 1,500 compounds, 95% hits | AID 651604; in the data active means inhibition above about 9.5%
# PG9 bind DR – PG9 antibody binding, dose response. shares compounds with PG9 Ab binder. TR-FRET PG9 antibody-gp120 binding inhibition. IC50, µM. 95 tested, under 10 active; in the data active means IC50 below about 10 µM
# PGV04 DR counter – counter-screen for PG9 binders: binding to control antibody PGV04 | shares compounds with PG9 Ab binder | TR-FRET binding to control antibody PGV04 | IC50, µM | 95 compounds, 20% hits | AID 651937
# PG126 binding DR – counter-screen for PG9 binders: binding to control antibody PG126. AID 651939. 95 compounds, 20% hits. TR-FRET binding to antibody PG126, counterscreen. shares compounds with PG9 Ab binder. IC50, µM
# Rev-erbA confirm – confirmation of modulators of human Rev-erb alpha DNA binding | shares compounds with Rev-erbA mod | AID 1259319 | Rev-erb alpha FITC-DNA binding, fluorescence polarization, 90 min | 3,000 compounds, 61% hits | activation, % at 25 µM;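 active means activation at or above a set limit, or at least 3 SD above the negative control mean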;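 further: 0% = 35 nM protein with DMSO and 100% = 750 nM protein high control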
# RORg DNA counter – affects RORgamma DNA binding in a Rev-erb alpha counter-screen; 910 compounds, 8% hits; purified RORgamma protein-FITC-DNA binding, fluorescence polarization; AID 1259320; shares compounds with Rev-erbA mod; IC50, µM;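 active means Compounds whose fitted half-maximal concentration for disrupting protein-DNA binding is below 10 micromolar; the record names Rev-erb in its text, so the target is in doubt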
# * hit, by the source's call; i = inactive; · = no result given. Unless noted, no stated cut-off is given here; in the data, active means IC50 below about 9 µM; inactive means the rest.
SMILES,TbMetRS inhib,Rev-erbA mod,PG9 Ab binder,Rin1 Abl inh,PG9 binder conf,PGV04 counter,Rev-erbA confirm,others
COc1ccc(-c2c(C)nc3c(-c4ccsc4)cnn3c2N)cc1,-1,108*,36*,-4,8,16*,66*,RORg DNA counter=>40
COc1ccc(-c2c(Sc3ccccc3)c3cc(-c4ccc5c(c4)OCO5)ccc3n2C)cc1,0,20*,37*,·,88*,57*,-34,PG9 bind DR=2.9*;PGV04 DR counter=2.1*;PG126 binding DR=2.1*
COc1ccc(S(=O)(=O)N2CCCCC2)cc1NC(=O)c1[nH]c(C)c(C(C)=O)c1C,0,3,1,3,·,·,·,
O=C(COc1ccc(Cl)cc1Cl)Nc1ccc(-c2ccc(N3CCOCC3)nn2)cc1,0,-21,-8,7,·,·,·,
COC(=O)c1ccc2nc(NC(=O)CCS(=O)(=O)c3ccccc3)sc2c1,0,43*,15*,3,25*,36*,18*,
N#Cc1c(N)nc(SCC(=O)NCCc2ccccc2)c(C#N)c1-c1cccs1,0,52*,40*,-23,38*,62*,43*,RORg DNA counter=>40
C[C@@H]1O[C@@H](OC[C@H]2OC(Oc3c(-c4ccc(O)c(O)c4)oc4cc(O)cc(O)c4c3=O)[C@H](O)[C@@H](O)[C@@H]2O)[C@H](O)[C@H](O)[C@H]1O (some centres not stated),·,-1,·,·,·,·,·,
Cc1cc(NC(=O)COC(=O)c2oc3c(ccc4ccccc43)c2C)no1,-1,-5,5,-2,·,·,·,
CCCN1CC(=O)N2C(c3ccccc3)c3[nH]c4ccccc4c3C[C@H]2C1=O (some centres not stated),1,-1,-2,-1,·,·,·,
CC(C)Cc1nnc(NC(=O)CCC(=O)Nc2ccccc2)s1,0,-6,0,1,·,·,·,
N#Cc1c(N)nc(N2CCCC2)c(C#N)c1-c1ccc(Cl)cc1,0,146*,25*,2,19*,28*,106*,RORg DNA counter=>40
COC(=O)c1sc(NC(=O)c2c(OC)cccc2OC)c(C#N)c1C,-1,26*,14*,-15,20*,29*,29*,
CCn1c(=O)cc(OCC(=O)N2CCc3ccccc32)c2ccccc21,1,45*,40*,0,50*,71*,12*,
COc1ccc(C)cc1Nc1nc(-c2ccccc2O)nc2ccccc12,0,83*,11*,1,3,5,59*,RORg DNA counter=i
CCOc1ccc(CCNC(=O)c2ccc(NC3=NC4CS(=O)(=O)CC4S3)cc2)cc1 (configuration not stated),0,-3,0,4,·,·,·,
Cc1cc(NC(=O)COc2ccc3oc4ccccc4c3c2)no1,-1,36*,23*,-6,23*,32*,26*,
COC(=O)c1c(-c2ccc(F)cc2)csc1NC(=O)c1ccco1,0,27*,12*,-1,18*,25*,16,
Fc1cccc2sc(Nc3nc4c(F)cccc4s3)nc12,0,68*,23*,-2,24*,38*,58*,RORg DNA counter=>40
O=C(Cn1cnc2sc(-c3ccccc3)cc2c1=O)NCCc1ccccc1,-1,65*,9.1*,0,40*,60*,28*,
COc1ccc2[nH]c(C(=O)Nc3ccc(F)cc3Br)cc2c1,-1,68*,16*,-99,22*,65*,79*,RORg DNA counter=>40
COc1ccc(-c2ccc3c(c2)c(Sc2ccccc2)c(-c2cc(OC)cc(OC)c2)n3C)cc1,0,40*,17*,·,44*,60*,60*,RORg DNA counter=>40
COc1cc(/C=C2\C(=O)N(c3ccccc3)N=C2C)ccc1Oc1ccc([N+](=O)[O-])cc1[N+](=O)[O-],1,9,1,-1,·,·,·,
COC(=O)[C@]12C[C@H](CC(=O)NCC34CC5CC(CC(C5)C3)C4)C(=O)N(Cc3ccccc3)C1=C[C@H](C(C)C)O[C@@H]2C1CC1,·,-3,1,·,·,·,·,
COc1ccccc1OCCCOc1ccc([N+](=O)[O-])cc1Cl,2,-2,0,2,·,·,·,
O=C(Nc1ccc(F)cc1)c1cc2cc(Cl)ccc2[nH]1,0,43*,11*,3,13*,21*,7,
SMILES,TbMetRS inhib,Rev-erbA mod,PG9 Ab binder,Rin1 Abl inh,PG9 binder conf,PGV04 counter,Rev-erbA confirm,others
CC(C)(C)C1CCc2c(sc(NC(=O)c3cccs3)c2C(N)=O)C1 (configuration not stated),0,6,-1,2,·,·,·,
O=C(Cc1ccc(NC2=NC3CS(=O)(=O)CC3S2)cc1)NCc1ccc(Cl)cc1 (configuration not stated),1,4,0,0,·,·,·,
O=C(c1ccco1)N1CCN(Cc2cc(=O)c(OCc3cccc(Cl)c3)co2)CC1,0,-4,2,2,·,·,·,
C=CCn1c(NC(=O)c2ccc(C)cc2)nc2ccccc21,0,27*,40*,-25,26*,40*,-1,
NC(=O)c1nsc(C(=O)N(c2ccccc2)C(C(=O)NCc2ccc(F)cc2)c2ccc(O)cc2)c1N (configuration not stated),-1,20*,9.9*,-1,4,9.8*,12,
COc1ccccc1N(C)S(=O)(=O)c1ccc(C(=O)Nc2nc(C)c(C(C)=O)s2)cc1,0,104*,40*,-22,41*,61*,87*,RORg DNA counter=>40
COc1ccc(NC(=O)C2CCCN(S(=O)(=O)c3ccc(-n4cnnn4)cc3)C2)cc1 (configuration not stated),-1,6,2,2,·,·,·,
CC(C)(C)c1ccc(-c2nnc(SCC(=O)Nc3ccccc3-c3ccccc3)n2Cc2ccco2)cc1,·,-1,·,·,·,·,·,
COCC(=O)Nc1c(C(=O)Nc2ccccc2OC)oc2ccccc12,0,23,1,1,·,·,·,
C(=C\c1ccccc1)/CSc1nnc(COc2ccccc2)n1Cc1ccco1,·,-1,·,·,·,·,·,
COC(=O)c1c(NC(=O)c2ccn(C)n2)sc2c1CCC2,-1,20*,9.0*,0,7,13*,-5,
C=CC(=O)N(CCC)C(c1ccccc1)c1ccccc1OC (configuration not stated),0,0,0,1,·,·,·,
Cc1ccc2nc(-c3cccc(Cl)c3)c(Cc3ccccc3C(F)(F)F)n2c1,·,2,-2,·,·,·,·,
O=C(COC(=O)C12CC3CC(CC(O)(C3)C1)C2)NC(=O)NCc1ccco1,-2,0,-2,-3,·,·,·,
O=C(CNC(=O)c1ccccc1)NCC(=O)OCc1ccccc1Cl,0,1,-1,0,·,·,·,
